Experiments:
[1] = biological target: T1, Muscarinic acetylcholine receptor M2 (Homo sapiens, UniProt P08172); assay: Displacement of [3H]QNB from human muscarinic M2 receptor expressed in CHO cells; format: cell-based
T1 sequence (P08172 whole entry): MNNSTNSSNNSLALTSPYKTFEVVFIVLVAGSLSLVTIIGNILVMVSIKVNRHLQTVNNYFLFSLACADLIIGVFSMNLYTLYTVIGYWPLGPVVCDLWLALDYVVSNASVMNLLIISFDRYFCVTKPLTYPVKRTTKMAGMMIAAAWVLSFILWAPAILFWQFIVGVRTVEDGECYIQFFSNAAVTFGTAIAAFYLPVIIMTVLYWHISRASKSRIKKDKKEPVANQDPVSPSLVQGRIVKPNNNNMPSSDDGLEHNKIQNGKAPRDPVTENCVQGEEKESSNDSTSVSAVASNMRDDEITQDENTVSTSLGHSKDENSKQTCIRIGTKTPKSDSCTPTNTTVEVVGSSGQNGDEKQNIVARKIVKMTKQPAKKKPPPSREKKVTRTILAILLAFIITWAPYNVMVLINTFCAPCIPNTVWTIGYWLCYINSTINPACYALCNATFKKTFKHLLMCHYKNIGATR
Method in brief: (§1)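 Membranes (10-50 µg protein) from stable CHO lines expressing human m2-m5, competed against 180 pM [3H]QNB in 50 mM Tris-HCl pH 7.4 with 1% DMSO; 120 min at 25 °C to equilibrium; nonspecific binding with 0.5 µM atropine; GF-C filtration, scintillation counting; IC50 by logistic fit, Ki via Cheng–Prusoff using saturation-derived KD (5–2500 pM [3H]QNB).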

[2] = biological target: T2, Muscarinic acetylcholine receptor M5 (Homo sapiens, UniProt P08912); assay: Displacement of [3H]QNB from human muscarinic M5 receptor expressed in CHO cells; format: cell-based
T2 sequence (P08912 whole entry): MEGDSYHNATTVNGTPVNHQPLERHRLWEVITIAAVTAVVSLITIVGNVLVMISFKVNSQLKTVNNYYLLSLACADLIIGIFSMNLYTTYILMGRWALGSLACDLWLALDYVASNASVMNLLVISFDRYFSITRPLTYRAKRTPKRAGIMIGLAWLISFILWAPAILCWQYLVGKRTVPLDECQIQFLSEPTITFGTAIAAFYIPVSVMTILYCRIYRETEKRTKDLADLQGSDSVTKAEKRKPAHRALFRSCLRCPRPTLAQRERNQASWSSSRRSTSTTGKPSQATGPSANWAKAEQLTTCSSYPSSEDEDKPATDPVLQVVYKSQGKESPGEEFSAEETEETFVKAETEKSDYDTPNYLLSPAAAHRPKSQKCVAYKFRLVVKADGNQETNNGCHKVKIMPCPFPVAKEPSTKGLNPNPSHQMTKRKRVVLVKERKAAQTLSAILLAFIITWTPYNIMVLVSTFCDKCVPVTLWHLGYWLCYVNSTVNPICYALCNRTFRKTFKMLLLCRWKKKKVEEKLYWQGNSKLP

[3] = biological target: Muscarinic acetylcholine receptor M3 (Cavia porcellus) (UniProt Q8VH26); assay: Intrinsic activity at muscarinic M3 receptor in guinea-pig ileum relative to benthanechol; format: tissue-based
Muscarinic acetylcholine receptor M3 (Cavia porcellus), sequence (Q8VH26 1-587): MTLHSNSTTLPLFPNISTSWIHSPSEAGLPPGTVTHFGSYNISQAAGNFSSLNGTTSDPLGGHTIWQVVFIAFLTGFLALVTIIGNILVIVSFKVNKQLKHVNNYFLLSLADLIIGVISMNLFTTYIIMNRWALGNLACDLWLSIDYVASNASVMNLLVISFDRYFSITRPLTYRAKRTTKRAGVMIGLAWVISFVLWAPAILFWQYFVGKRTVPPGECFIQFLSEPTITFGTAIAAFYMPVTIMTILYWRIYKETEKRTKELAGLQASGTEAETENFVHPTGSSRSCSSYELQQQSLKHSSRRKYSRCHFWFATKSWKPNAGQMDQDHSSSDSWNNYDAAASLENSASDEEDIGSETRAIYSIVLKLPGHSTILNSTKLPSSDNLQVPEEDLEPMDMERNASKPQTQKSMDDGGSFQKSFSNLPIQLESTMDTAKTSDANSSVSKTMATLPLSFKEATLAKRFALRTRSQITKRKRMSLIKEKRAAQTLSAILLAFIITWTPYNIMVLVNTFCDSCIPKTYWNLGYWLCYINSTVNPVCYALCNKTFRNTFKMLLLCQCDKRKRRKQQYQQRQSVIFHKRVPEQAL
Method in brief: (§2)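 Intrinsic activity as ratio of compound's maximal response to that of reference full agonist (McN-A-343 for vas deferens, bethanechol for atrium and ileum), from cumulative concentration–response curves; mean of 6-8 experiments.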

[4] = Antagonist activity at muscarinic M1 receptor in electrically stimulated New Zealand rabbit vas deferens; format: functional, Oryctolagus cuniculus
Method in brief: (§3)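 Antagonist mode: after 30 min incubation with test compound (10 nM–100 µM), concentration–response curve to full agonist (bethanechol or McN-A-343) repeated; pKB as molar concentration giving twofold EC50 shift, Furchgott's method; mean of 6-8 experiments.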

[5] = biological target: T3, Muscarinic acetylcholine receptor M3 (Cavia porcellus, UniProt Q8VH26); assay: Agonist activity at muscarinic M3 receptor in guinea-pig ileum; format: functional, tissue-based
T3 sequence (Q8VH26 whole entry): as the sequence (Q8VH26 1-587) above
Method in brief: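 Guinea-pig ileal segments 2–3 cm, 1.0 g tension, 37 °C Krebs-Henseleit with carbogen, 45 min equilibration; isometric contractions to cumulative agonist concentrations; pEC50 by least-squares linear regression; mean of 6-8 experiments.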

[6] = biological target: T4, Muscarinic acetylcholine receptor M4 (Homo sapiens, UniProt P08173); assay: Displacement of [3H]QNB from human muscarinic M4 receptor expressed in CHO cells; format: cell-based; method in brief: as §1
T4 sequence (P08173 whole entry): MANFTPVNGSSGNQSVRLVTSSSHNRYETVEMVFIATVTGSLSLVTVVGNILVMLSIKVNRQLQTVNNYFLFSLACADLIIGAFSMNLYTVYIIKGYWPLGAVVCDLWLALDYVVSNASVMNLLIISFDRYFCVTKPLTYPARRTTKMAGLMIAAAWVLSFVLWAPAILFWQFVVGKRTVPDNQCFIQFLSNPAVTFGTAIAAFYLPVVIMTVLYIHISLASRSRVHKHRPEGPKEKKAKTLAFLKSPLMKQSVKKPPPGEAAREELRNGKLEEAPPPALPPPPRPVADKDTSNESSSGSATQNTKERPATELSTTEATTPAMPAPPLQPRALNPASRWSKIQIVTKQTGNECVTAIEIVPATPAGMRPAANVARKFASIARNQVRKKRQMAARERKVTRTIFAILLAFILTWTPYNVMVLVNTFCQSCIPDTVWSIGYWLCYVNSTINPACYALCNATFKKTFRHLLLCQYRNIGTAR

[7] = species: Oryctolagus cuniculus; assay: Intrinsic activity at muscarinic M1 receptor in electrically stimulated New Zealand rabbit vas deferens relative to McN-A-343; format: tissue-based; method in brief: as §2
[8] = biological target: T3, Muscarinic acetylcholine receptor M3; assay: Binding affinity to muscarinic M3 receptor in guinea-pig ileum; format: tissue-based
Method in brief: (§4)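 Apparent affinity pKD: for full agonists by receptor inactivation with phenoxybenzamine (1-10 µM, 20-30 min); for partial agonists by McKay's method comparing curves with reference full agonist; mean of 6-8 experiments.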

[9] = biological target: T5, Muscarinic acetylcholine receptor M1 (Homo sapiens, UniProt P11229); assay: biochemical; format: cell-based, CHO
T5 sequence (P11229 whole entry): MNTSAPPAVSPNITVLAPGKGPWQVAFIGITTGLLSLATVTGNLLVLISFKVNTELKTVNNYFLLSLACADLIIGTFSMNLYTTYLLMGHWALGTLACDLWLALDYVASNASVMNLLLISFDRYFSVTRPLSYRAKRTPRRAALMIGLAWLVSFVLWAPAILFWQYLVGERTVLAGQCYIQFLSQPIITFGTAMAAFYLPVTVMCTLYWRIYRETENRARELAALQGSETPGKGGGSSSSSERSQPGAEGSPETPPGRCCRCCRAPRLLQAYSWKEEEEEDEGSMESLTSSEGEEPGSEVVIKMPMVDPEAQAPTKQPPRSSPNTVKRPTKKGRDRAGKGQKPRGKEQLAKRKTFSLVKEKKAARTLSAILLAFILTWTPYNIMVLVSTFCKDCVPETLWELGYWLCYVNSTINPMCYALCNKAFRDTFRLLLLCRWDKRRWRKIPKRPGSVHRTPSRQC

[10] = species: Cavia porcellus; assay: Intrinsic activity at muscarinic M2 receptor in electrically stimulated guinea-pig left atrium relative to benthanechol; format: tissue-based; settings: Cardiac atrium; method in brief: as §2
[11] = Binding affinity to muscarinic M2 receptor in electrically stimulated guinea-pig left atrium; format: tissue-based, Cavia porcellus, Cardiac atrium; method in brief: as §4
[12] = biological target: Muscarinic acetylcholine receptor M3 (Homo sapiens, UniProt P20309); assay: Displacement of [3H]QNB from human muscarinic M3 receptor expressed in CHO cells; format: cell-based
Muscarinic acetylcholine receptor M3 (Homo sapiens, UniProt P20309), sequence (P20309 whole entry): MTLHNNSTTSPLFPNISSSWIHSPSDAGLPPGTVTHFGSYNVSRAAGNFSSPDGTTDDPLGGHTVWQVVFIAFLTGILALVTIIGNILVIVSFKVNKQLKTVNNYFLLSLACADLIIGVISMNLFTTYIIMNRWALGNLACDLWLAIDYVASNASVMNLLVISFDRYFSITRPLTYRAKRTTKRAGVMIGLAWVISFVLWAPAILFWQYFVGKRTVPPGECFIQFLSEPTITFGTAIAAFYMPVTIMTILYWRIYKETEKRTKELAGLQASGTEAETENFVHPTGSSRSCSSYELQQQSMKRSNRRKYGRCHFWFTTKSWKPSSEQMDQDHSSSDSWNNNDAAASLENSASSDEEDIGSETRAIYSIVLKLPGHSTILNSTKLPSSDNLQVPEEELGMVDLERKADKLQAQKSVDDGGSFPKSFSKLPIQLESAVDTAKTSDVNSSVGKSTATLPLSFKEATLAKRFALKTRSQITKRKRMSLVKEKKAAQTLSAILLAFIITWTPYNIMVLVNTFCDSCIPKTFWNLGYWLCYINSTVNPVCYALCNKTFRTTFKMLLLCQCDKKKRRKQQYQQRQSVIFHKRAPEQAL

[13] = Agonist activity at muscarinic M2 receptor in electrically stimulated guinea-pig left atrium; format: functional, tissue-based; settings: Cavia porcellus, Cardiac atrium
[14] = Binding affinity to muscarinic M1 receptor in electrically stimulated New Zealand rabbit vas deferens; format: tissue-based, Oryctolagus cuniculus; method in brief: as §4
[15] = Agonist activity at muscarinic M1 receptor in electrically stimulated New Zealand rabbit vas deferens; format: functional, tissue-based; settings: Oryctolagus cuniculus
[16] = biological target: Muscarinic acetylcholine receptor M3 (Cavia porcellus) (UniProt Q8VH26); assay: Antagonist activity at muscarinic M3 receptor in guinea-pig ileum; format: functional, tissue-based; method in brief: as §3
[17] = Antagonist activity at muscarinic M2 receptor in electrically stimulated guinea-pig left atrium; format: functional, Cavia porcellus, Cardiac atrium; method in brief: as §3

Row | SMILES | Ki [1] | Ki [2] | Intrinsic activity [3] | pKb [4] | EC50 [5] | Ki [6] | Intrinsic activity [7] | Kd [8] | Ki [9] | Intrinsic activity [10] | pKd [11] | Ki [12] | EC50 [13] | pKd [14] | EC50 [15] | pKb [16] | pKb [17]
1 | CN(C)CC#CCOc1cc(-c2ccccc2)on1 | > 10 µM | > 10 µM |  |  |  |  |  |  |  |  |  |  |  |  |  |  | 
2 | C(#CCN1CCCCC1)COC1=NOCC1.O=C(O)C(=O)O | 0.876 µM | 5.14 µM | 1 | 5.91 | 1.78 µM | 6.04 µM | 0 | 21.9 µM | 4.55 µM | 0.6 | 6.22 | 3.92 µM | 1.1 µM |  |  |  | 
3 | O=C1CCON1CC#CCN1C2CCCC1CC2 | > 10 µM | > 10 µM |  |  |  |  |  |  |  |  |  |  |  |  |  |  | 
4 | C[N+]1(CC#CCN2OCCC2=O)CCCCC1 | > 10 µM | > 10 µM |  |  |  |  |  |  |  |  |  |  |  |  |  |  | 
5 | C[N+]1(CC#CCN2OCCC2=O)CCc2ccccc21 (stereo unspecified) | > 10 µM | > 10 µM |  |  |  |  |  |  |  |  |  |  |  |  |  |  | 
6 | C(#CCN1CCc2ccccc21)COC1=NOCC1 | > 10 µM | > 10 µM |  |  |  |  |  |  |  |  |  |  |  |  |  |  | 
7 | Cc1cc(OCC#CCN(C)C)no1.O=C(O)/C=C/C(=O)O | 3.8 µM | > 10 µM | 1.1 |  | 0.794 µM | 1.1 µM | 0.6 | 39.8 µM | > 10 µM | 1 | 3.56 | > 10 µM | 0.513 µM | 5.45 | 3.47 µM |  | 
8 | O=C1CCON1CC#CCN1CCc2ccccc2C1 | > 10 µM | > 10 µM |  |  |  |  |  |  |  |  |  |  |  |  |  |  | 
9 | C[N+]12CCC(CC1)/C(=N/OCC#CCOc1ccon1)C2.[I-] | > 10 µM | > 10 µM | 0.7 |  | 3.55 µM |  | 0.9 | 9.33 µM |  |  |  |  | > 100 µM | 3.82 | 4.27 µM |  | 
10 | O=C1CCON1CC#CCN1CCCC1 | 0.07 µM | 0.51 µM |  |  |  | 0.222 µM |  |  | 0.905 µM |  |  | 0.392 µM |  |  |  |  | 
11 | C[N+]1(CC#CCOC2=NOCC2)CCc2ccccc21 (stereo unspecified) | 4.1 µM | > 10 µM |  |  |  | > 10 µM |  |  | > 10 µM |  |  | 5.54 µM |  |  |  |  | 
12 | C(#CCOc1ccon1)CO/N=C1\CN2CCC1CC2.O=C(O)/C=C/C(=O)O |  |  | 0.9 | 5.85 | 1.02 µM |  | 0 | 3.63 µM |  | 0.7 | 5.97 |  | 3.09 µM |  |  |  | 
13 | C[N+]1(CC#CCOC2=NOCC2)CCc2ccccc2C1 (stereo unspecified) | 0.474 µM | 5.66 µM |  |  |  | 2.26 µM |  |  | 6.96 µM |  |  | 0.887 µM |  |  |  |  | 
14 | C[N+](C)(C)CC#CCOC(=O)Nc1cccc(Cl)c1.[Cl-] |  |  |  |  |  |  | 1 |  |  |  |  |  |  | 7.2 | 0.398 µM |  | 
15 | C(#CCN1CCCC1)COc1cc(-c2ccccc2)on1 | > 10 µM | 6.88 µM | 0 |  |  | 5.48 µM | 1 |  | 6.14 µM | 0.6 |  | 4.01 µM | 21.9 µM |  | 44.7 µM | 4.94 | 
16 | O=C(O)C(=O)O.O=C1CCON1CC#CCN1CCCCC1 | 0.04 µM | 0.544 µM | 0 | 6.45 |  | 0.792 µM | 0 |  | 0.819 µM | 0.2 |  | 0.537 µM |  |  |  | 5.55 | 5.94
17 | CC(C[N+](C)(C)C)OC(N)=O (stereo unspecified) [BETHANECHOL] |  |  | 1 |  | 0.427 µM |  |  | 12.6 µM |  | 1 | 5.37 |  | 0.646 µM |  |  |  | 
18 | C[N+]1(CC#CCOC2=NOCC2)CCCCC1.[I-] | 0.219 µM | 4.12 µM | 1 |  | 0.269 µM | 1.68 µM | 0.4 | 0.295 µM | 7.37 µM | 1 | 6.74 | 4.74 µM | 0.0457 µM | 6.51 | 0.794 µM |  | 
19 | C[N+]1(CC#CCN2OCCC2=O)CCc2ccccc2C1 (stereo unspecified) | > 10 µM | > 10 µM |  |  |  |  |  |  |  |  |  |  |  |  |  |  | 
20 | Cc1cc(OCC#CC[N+]2(C)CCCC2)no1.[I-] | 2.04 µM | 7.51 µM | 0.9 | 6.01 | 0.55 µM | 5.93 µM | 0 | 1.66 µM | 7.68 µM | 1 | 6.72 | 7.39 µM | 0.251 µM |  |  |  | 
21 | Cc1cc(OCC#CC[N+](C)(C)C)no1.[I-] | 0.05 µM | 6.31 µM | 1 |  | 0.00724 µM | 0.682 µM | 0.9 | 0.676 µM | > 10 µM | 1 | 7.03 | 3.99 µM | 0.00661 µM | 6.97 | 0.0398 µM |  | 
22 | Cc1cc(OCC#CCN2CCCC2)no1.O=C(O)/C=C/C(=O)O | > 10 µM | > 10 µM | 0.4 | 5.66 | 15.1 µM |  | 0 | 15.5 µM |  | 0 |  |  |  |  |  |  | 4.81
23 | C(#CCN1CCc2ccccc2C1)COC1=NOCC1 | > 10 µM | > 10 µM |  |  |  |  |  |  |  |  |  |  |  |  |  |  | 
